Measurements reported in ChEMBL document CHEMBL5724801, “EUbOPEN Chemogenomics Library - Multiplex” (2024).
Where “and” joins values, the source holds several entries; their conditions need not be identical. Identical values can stand only once.

Tested on: Fibroblast
Experiment: Multiplex assay against human fibroblast
Assay type: toxicity, cell-based
Outline: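 Live cells carried four stains from seeding: Hoechst33342, BioTracker Green Microtubule Cytoskeleton Dye, MitoTracker Red and Annexin V Alexa Fluor 680. They were imaged on a CQ1 microscope at 37°C and 5% CO2 after compound addition. Using CellPathfinder machine-learning gating, cells were split into Hoechst high-intensity objects or normal cells, normal cells into healthy, pyknosed or fragmented nuclei, and pyknosed cells into mitotic or apoptotic; tubulin, mitochondrial-mass and membrane-permeability phenotypes are per cents of healthy-nucleus cells.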

[1] = 12 h, 1 µM, compound concentration 1 uM
[2] = 12 h, 10 µM, compound concentration 10 uM
[3] = 24 h, 1 µM, compound concentration 1 uM
[4] = 24 h, 10 µM, compound concentration 10 uM
[5] = 48 h, 1 µM, compound concentration 1 uM
[6] = 48 h, 10 µM, compound concentration 10 uM

## CNc1nc(NCc2ncccn2)c2c(-c3ccc4ncccc4c3)c[nH]c2n1
[1]
  Population Fragmented Nuclei (%): 13.9% and 7.14%
  Population Healthy Nuclei (%): 54.01% and 75.6%
  Population Hoechst High Intensity Objects (%): 0%
  Population Membrane Permeable-Phenotype (%): 2.97% and 3.94%
  Population Mitochondria Different-Phenotype (%): 7.92% and 10.24%
  Population Mitotic Cells (%): 95% and 75.86%
  Population Normal (%): 100%
  Population Pyknosed Nuclei (%): 32.09% and 17.26%
  Population Tubulin-Different-Phenotype (%): 11.88% and 22.83%
  Total Cell Count: 187 and 168
[2]
  Population Apoptotic (%): 15.15% and 23.33%
  Population Fragmented Nuclei (%): 8.7% and 4.55%
  Population Healthy Nuclei (%): 70.81% and 81.82%
  Population Hoechst High Intensity Objects (%): 0%
  Population Membrane Permeable-Phenotype (%): 15.79% and 10%
  Population Mitochondria Different-Phenotype (%): 16.67% and 13.89%
  Population Mitotic Cells (%): 84.85% and 76.67%
  Population Normal (%): 100%
  Population Pyknosed Nuclei (%): 20.5% and 13.64%
  Population Tubulin-Different-Phenotype (%): 33.33% and 51.67%
  Total Cell Count: 161 and 220
[3]
  Population Fragmented Nuclei (%): 11.26% and 5.29%
  Population Healthy Nuclei (%): 65.37% and 85.29%
  Population Hoechst High Intensity Objects (%): 0%
  Population Membrane Permeable-Phenotype (%): 1.99% and 6.21%
  Population Mitochondria Different-Phenotype (%): 3.31% and 4.83%
  Population Mitotic Cells (%): 98.15% and 87.5%
  Population Normal (%): 100%
  Population Pyknosed Nuclei (%): 23.38% and 9.41%
  Population Tubulin-Different-Phenotype (%): 12.58% and 11.72%
  Total Cell Count: 231 and 170
[4]
  Population Apoptotic (%): 23.08% and 26.09%
  Population Fragmented Nuclei (%): 8.06% and 4.98%
  Population Healthy Nuclei (%): 77.96% and 84.62%
  Population Hoechst High Intensity Objects (%): 0%
  Population Membrane Permeable-Phenotype (%): 2.76% and 4.28%
  Population Mitochondria Different-Phenotype (%): 11.72% and 12.83%
  Population Mitotic Cells (%): 76.92% and 73.91%
  Population Normal (%): 100%
  Population Pyknosed Nuclei (%): 13.98% and 10.41%
  Population Tubulin-Different-Phenotype (%): 37.24% and 52.41%
  Total Cell Count: 186 and 221
[5]
  Population Apoptotic (%): 11.76% and 6.67%
  Population Fragmented Nuclei (%): 8.43% and 2.79%
  Population Healthy Nuclei (%): 85.06% and 88.83%
  Population Hoechst High Intensity Objects (%): 0%
  Population Membrane Permeable-Phenotype (%): 1.35% and 4.4%
  Population Mitochondria Different-Phenotype (%): 11.26% and 5.66%
  Population Mitotic Cells (%): 88.24% and 93.33%
  Population Normal (%): 100%
  Population Pyknosed Nuclei (%): 6.51% and 8.38%
  Total Cell Count: 261 and 179
[6]
  Population Apoptotic (%): 23.08% and 42.86%
  Population Fragmented Nuclei (%): 11.86% and 6.28%
  Population Healthy Nuclei (%): 81.44% and 90.58%
  Population Hoechst High Intensity Objects (%): 0%
  Population Membrane Permeable-Phenotype (%): 5.06% and 7.92%
  Population Mitotic Cells (%): 76.92% and 57.14%
  Population Normal (%): 100%
  Population Pyknosed Nuclei (%): 6.7% and 3.14%
  Population Tubulin-Different-Phenotype (%): 18.35% and 54.46%
  Total Cell Count: 194 and 223

## Cl.Clc1cc2cc(c1)-c1cnn3ccc(nc13)NCCOCCO2
[1]
  Population Apoptotic (%): 25.93% and 36.11%
  Population Fragmented Nuclei (%): 12.14% and 4.56%
  Population Healthy Nuclei (%): 61.65% and 80.5%
  Population Hoechst High Intensity Objects (%): 0%
  Population Membrane Permeable-Phenotype (%): 11.02% and 2.58%
  Population Mitochondria Different-Phenotype (%): 4.72% and 10.82%
  Population Mitotic Cells (%): 74.07% and 63.89%
  Population Normal (%): 100%
  Population Pyknosed Nuclei (%): 26.21% and 14.94%
  Population Tubulin-Different-Phenotype (%): 11.02% and 23.2%
  Total Cell Count: 206 and 241
[2]
  Population Apoptotic (%): 10.2% and 20.59%
  Population Fragmented Nuclei (%): 10.65% and 5.56%
  Population Healthy Nuclei (%): 66.67% and 78.7%
  Population Hoechst High Intensity Objects (%): 0%
  Population Membrane Permeable-Phenotype (%): 8.33% and 4.71%
  Population Mitochondria Different-Phenotype (%): 12.5% and 18.82%
  Population Mitotic Cells (%): 89.8% and 79.41%
  Population Normal (%): 100%
  Population Pyknosed Nuclei (%): 22.69% and 15.74%
  Population Tubulin-Different-Phenotype (%): 22.22% and 26.47%
  Total Cell Count: 216
[3]
  Population Apoptotic (%): 31.43% and 41.38%
  Population Fragmented Nuclei (%): 12.22% and 6.72%
  Population Healthy Nuclei (%): 71.95% and 82.46%
  Population Hoechst High Intensity Objects (%): 0%
  Population Membrane Permeable-Phenotype (%): 6.29% and 4.52%
  Population Mitochondria Different-Phenotype (%): 3.14% and 6.33%
  Population Mitotic Cells (%): 68.57% and 58.62%
  Population Normal (%): 100%
  Population Pyknosed Nuclei (%): 15.84% and 10.82%
  Population Tubulin-Different-Phenotype (%): 15.09% and 21.72%
  Total Cell Count: 221 and 268
[4]
  Population Fragmented Nuclei (%): 7.39% and 6.93%
  Population Healthy Nuclei (%): 79.13% and 78.79%
  Population Hoechst High Intensity Objects (%): 0%
  Population Membrane Permeable-Phenotype (%): 3.3%
  Population Mitochondria Different-Phenotype (%): 8.79% and 13.74%
  Population Mitotic Cells (%): 90.32% and 69.7%
  Population Normal (%): 100%
  Population Pyknosed Nuclei (%): 13.48% and 14.29%
  Population Tubulin-Different-Phenotype (%): 20.33% and 33.52%
  Total Cell Count: 230 and 231
[5]
  Population Apoptotic (%): 31.03% and 50%
  Population Fragmented Nuclei (%): 12.03% and 5.81%
  Population Healthy Nuclei (%): 75.93% and 90.31%
  Population Hoechst High Intensity Objects (%): 0%
  Population Membrane Permeable-Phenotype (%): 3.28% and 3%
  Population Mitotic Cells (%): 68.97% and 50%
  Population Normal (%): 100%
  Population Pyknosed Nuclei (%): 12.03% and 3.88%
  Total Cell Count: 241 and 258
[6]
  Population Apoptotic (%): 16.67% and 38.89%
  Population Fragmented Nuclei (%): 10.79% and 5.86%
  Population Healthy Nuclei (%): 86.72% and 86.61%
  Population Hoechst High Intensity Objects (%): 0%
  Population Membrane Permeable-Phenotype (%): 1.91% and 6.76%
  Population Mitochondria Different-Phenotype (%): 11% and 9.66%
  Population Mitotic Cells (%): 83.33% and 61.11%
  Population Normal (%): 100%
  Population Pyknosed Nuclei (%): 2.49% and 7.53%
  Population Tubulin-Different-Phenotype (%): 13.88% and 38.65%
  Total Cell Count: 241 and 239

## Cl.Clc1ccc2nsnc2c1NC1=NCCN1 [TIZANIDINE HYDROCHLORIDE]
[1]
  Population Apoptotic (%): 38% and 33%
  Population Fragmented Nuclei (%): 10% and 24%
  Population Healthy Nuclei (%): 72% and 49%
  Population Hoechst High Intensity Objects (%): 3% and 4%
  Population Membrane Permeable-Phenotype (%): 0% and 5%
  Population Mitochondria Different-Phenotype (%): 4% and 5%
  Population Mitotic Cells (%): 61% and 66%
  Population Normal (%): 96% and 95%
  Population Pyknosed Nuclei (%): 17% and 25%
  Population Tubulin-Different-Phenotype (%): 21% and 50%
  Total Cell Count: 155 and 182
[2]
  Population Apoptotic (%): 36% and 21%
  Population Fragmented Nuclei (%): 18% and 24%
  Population Healthy Nuclei (%): 60% and 45%
  Population Hoechst High Intensity Objects (%): 4%
  Population Membrane Permeable-Phenotype (%): 0% and 7%
  Population Mitochondria Different-Phenotype (%): 8% and 7%
  Population Mitotic Cells (%): 64% and 78%
  Population Normal (%): 95%
  Population Pyknosed Nuclei (%): 20% and 29%
  Population Tubulin-Different-Phenotype (%): 29% and 33%
  Total Cell Count: 129 and 143
[3]
  Population Apoptotic (%): 52% and 42%
  Population Healthy Nuclei (%): 76% and 49%
  Population Hoechst High Intensity Objects (%): 2% and 4%
  Population Membrane Permeable-Phenotype (%): 0% and 9%
  Population Mitochondria Different-Phenotype (%): 0% and 4%
  Population Mitotic Cells (%): 47% and 57%
  Population Normal (%): 97% and 95%
  Population Pyknosed Nuclei (%): 16% and 24%
  Total Cell Count: 146 and 182
[4]
  Population Apoptotic (%): 45% and 47%
  Population Fragmented Nuclei (%): 19%
  Population Healthy Nuclei (%): 60% and 48%
  Population Hoechst High Intensity Objects (%): 1% and 2%
  Population Membrane Permeable-Phenotype (%): 0% and 9%
  Population Mitochondria Different-Phenotype (%): 5% and 6%
  Population Mitotic Cells (%): 54% and 52%
  Population Normal (%): 98% and 97%
  Population Pyknosed Nuclei (%): 20% and 32%
  Population Tubulin-Different-Phenotype (%): 20% and 34%
  Total Cell Count: 122 and 135
[5]
  Population Apoptotic (%): 47% and 55%
  Population Fragmented Nuclei (%): 17% and 29%
  Population Healthy Nuclei (%): 71% and 47%
  Population Hoechst High Intensity Objects (%): 2% and 6%
  Population Membrane Permeable-Phenotype (%): 2% and 6%
  Population Mitochondria Different-Phenotype (%): 1% and 8%
  Population Mitotic Cells (%): 52% and 44%
  Population Normal (%): 97% and 93%
  Population Pyknosed Nuclei (%): 10% and 23%
  Population Tubulin-Different-Phenotype (%): 19% and 56%
  Total Cell Count: 167 and 166
[6]
  Population Apoptotic (%): 69% and 63%
  Population Fragmented Nuclei (%): 26% and 35%
  Population Healthy Nuclei (%): 56% and 42%
  Population Hoechst High Intensity Objects (%): 2%
  Population Membrane Permeable-Phenotype (%): 0% and 6%
  Population Mitochondria Different-Phenotype (%): 5% and 11%
  Population Mitotic Cells (%): 30% and 36%
  Population Normal (%): 97%
  Population Pyknosed Nuclei (%): 17% and 21%
  Population Tubulin-Different-Phenotype (%): 26% and 44%
  Total Cell Count: 133 and 141
